The text below walks through data of ChEMBL document CHEMBL4513216, “Probing the Open Global Health Chemical Diversity Library for Multistage-Active Starting Points for Next-Generation Antimalarials” (ACS Infect Dis, 2020).

A short description of this series: Toxicity liver stage against HepG2, at 10uM. It counts as cell-based. Also on record: test concentration 10 uM, cell line HepG2-A16-CD81EGFP. The settings on record: human, HepG2-A16-CD81EGFP cells; read-out: INHIBITION
In outline: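 Uninfected HepG2-A16-CD81EGFP cells, 3 × 10^3 per well, 1536-well, plated on prespotted compound at 10 μM final, parasite-free screening media added to match infected plates; puromycin 10 μM positive, DMSO 0.5% negative; run in parallel with 48 h PbLuc assay at 37 °C, 5% CO2; viability by CellTiter-Glo luminescence, normalized to controls.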
As to `Cc1occc1C(=O)N1CCC2(CCN(Cc3ccccn3)C2=O)C1` (configuration not stated), the cytotoxicity at 10 µM is -152%.

Take `CN(C)c1cc(C2CCCN2)ccn1` (configuration not stated): the cytotoxicity at 10 µM turned out to be 5.8%.

`Cc1cc2cc(Nc3c(C#N)c(=O)n(C)c(=O)n3C)ccc2[nH]1`: the cytotoxicity at 10 µM came to 1.11%.

For `OC1(CNCc2ccc(F)c(C(F)(F)F)c2)CCSCC1`, the cytotoxicity at 10 µM was 5.1%.

On to `CCCc1cc(NCc2ccc(CO)cc2)n2nccc2n1`, for which the cytotoxicity at 10 µM is -14.1%.

Turning to `COc1ncccc1NC(=O)NCC(O)c1ccc(F)cc1F` (configuration not stated), the cytotoxicity at 10 µM is 30.9%.

In the case of `Cn1ccnc1CN1CCN(CC(=O)NCc2ccccc2F)CC1`, the cytotoxicity at 10 µM is -22.1%.

`Cc1cccc(NCc2nc(C)ccc2O)c1`: the cytotoxicity at 10 µM is -3.59%.

Consider `c1ccc(C2CCCN2C2CSCCSC2)nc1` (configuration not stated), for which the cytotoxicity at 10 µM was -3.77%.

With `CCCNC(=O)CN1CCC(NC(=O)c2cc(CC)ccc2O)CC1`, the cytotoxicity at 10 µM is 1.93%.

For `c1cnn(CCCO[C@@H]2CC[C@H]3[C@H]2OCCN3CC2CC2)c1`, the cytotoxicity at 10 µM was 5.93%.

As to `CCn1ncnc1CN(CCOC)Cc1ccc(C)cc1`, the cytotoxicity at 10 µM was -40.2%.

Consider `CNS(=O)(=O)c1cccc(CNc2ccc(C#N)cn2)c1`, for which the cytotoxicity at 10 µM was -4.36%.

Turning to `CC(C)OCCS(=O)(=O)NC1CCN(C2CCCC2)C1` (configuration not stated), the cytotoxicity at 10 µM is 1.68%.

For the compound `CCc1c(C)n(C)c2nc3ccccc3n2c1=O`, the cytotoxicity at 10 µM was 5.94%.

Take `CC(C)N(C)Cc1cc(=O)n2c(n1)CN(C(=O)c1ccc[nH]1)CCC2`: the cytotoxicity at 10 µM is -105%.

Consider `Cc1nc(C)n(CC2CCCCN2Cc2nnc(C3CC3)o2)n1` (configuration not stated), for which the cytotoxicity at 10 µM was -10.7%.

For `CC(=O)NCCCSC1CCN(c2ccccc2F)C1=O` (configuration not stated), the cytotoxicity at 10 µM was -2.45%.

Regarding `COc1ccc2nc(C[C@@H]3C[C@@H](C(C)C)[C@H](CN(C)C)C=C3C)[nH]c2n1`, the cytotoxicity at 10 µM was 5.09%.

Consider `COCCCN1CCC(CNc2nccc(-c3cnn(C)c3)n2)C1` (configuration not stated), for which the cytotoxicity at 10 µM is -147%.

In the case of `CCc1cnc(CN(C(C)=O)C2CCN(Cc3nccn3C)C2)o1` (configuration not stated), the cytotoxicity at 10 µM was -8.13%.

As to `CC(=O)N1CCOC(c2cncc(CCC(=O)N(C)C)n2)C1` (configuration not stated), the cytotoxicity at 10 µM is -0.197%.

Regarding `Clc1ccc(OCCc2cc(C3CCN(c4ncccn4)C3)n[nH]2)cc1` (configuration not stated), the cytotoxicity at 10 µM amounted to 7.45%.

For `Cc1cc(C)c(CNC(=O)NCC2CCCOC2)c(=O)[nH]1` (configuration not stated), the cytotoxicity at 10 µM is -8.19%.

Take `CN(CC1CC1)S(=O)(=O)c1ccc(C(F)(F)F)cc1C#N`: the cytotoxicity at 10 µM was 2.95%.

For `Cc1ccsc1C(=O)N1C[C@@H](C(=O)O)[C@H](C(C)C)C1`, the cytotoxicity at 10 µM amounted to 9.42%.

For `CCC[C@H]1CN(S(=O)(=O)c2cc(C)ccc2F)C[C@@H]1N`, the cytotoxicity at 10 µM was found to be 2.33%.

For `Cc1ccnc(NC(=O)C2CCN(CCCn3ccnc3)CC2)c1`, the cytotoxicity at 10 µM is -57.9%.

On to `O=C(c1csc(-c2nnc[nH]2)n1)N1CCCCC1Cn1cccn1` (configuration not stated), for which the cytotoxicity at 10 µM was -4.49%.

For the compound `Cc1ncsc1C(=O)NCc1ccc(-c2n[nH]cc2C(=O)N(C)C)cc1`, the cytotoxicity at 10 µM is 0.522%.

As for `Cc1ccc([C@@H]2CN(S(=O)(=O)c3cccs3)C[C@H]2N(C)C)cc1`, the cytotoxicity at 10 µM is -3.12%.

Regarding `Cc1ccc(Cl)c(CN2CCC(c3nccn3C(C)C)CC2)c1F`, the cytotoxicity at 10 µM was 4.8%.

For the compound `OCc1csc(N2CCCN(Cc3ccc(F)cc3)CC2)n1`, the cytotoxicity at 10 µM was -2.58%.

As to `Cc1nc(N(C)C)nc(-c2cccc(-c3ccn(CCCO)n3)c2)c1C`, the cytotoxicity at 10 µM is -6.51%.

As to `Cc1ccc(CNC(=O)C2CCCCN2C(=O)OC(C)(C)C)cn1` (configuration not stated), the cytotoxicity at 10 µM is -0.408%.

As to `O=C1CCC2(CCCN(C(=O)c3ccoc3)C2)CN1Cc1ccncc1` (configuration not stated), the cytotoxicity at 10 µM was found to be 3.06%.

For the compound `CC(C)Nc1cccc(C(=O)NCC(O)c2cccc(F)c2)c1` (configuration not stated), the cytotoxicity at 10 µM stood at 4.67%.

Consider `Cc1ccc(C(=O)NC2CCN(Cc3noc(C(C)(C)C)n3)CC2)s1`, for which the cytotoxicity at 10 µM came to 1.33%.

As to `Cc1ccc(C(N)=O)c(N2Cc3cnc(C(C)(C)C)nc3C2)n1`, the cytotoxicity at 10 µM was 8.05%.

Regarding `O=C(Cc1cccs1)N1CCC2(CCCN(CC3CCOCC3)C2)C1` (configuration not stated), the cytotoxicity at 10 µM was -144%.

For `Cc1cccc(CN2CCc3[nH]nc(C(=O)N4CCOCC4)c3C2)n1`, the cytotoxicity at 10 µM came to 6.31%.

Take `CN(C)c1ccc(C(=O)N2CCCN(C3CCCCC3)CC2)cn1`: the cytotoxicity at 10 µM is -6.46%.

On to `Cc1cc(CN2CCc3nn(C)c(=O)cc3C2)on1`, for which the cytotoxicity at 10 µM is -8.17%.

Take `c1cc(CO[C@@H]2CN(Cc3ccoc3)[C@@H]3CCCO[C@@H]32)ccn1`: the cytotoxicity at 10 µM is -102%.

On to `O=C(CCc1ccncc1)N1CCc2cc(Cl)cc(Cl)c2C1`, for which the cytotoxicity at 10 µM was -24.3%.

Consider `COCCN1CCCC2(CCN(c3ncc(Cl)cc3Cl)C2)C1=O` (configuration not stated), for which the cytotoxicity at 10 µM was 9.44%.

For `Cn1cc(N2CC3(CCN(S(=O)(=O)C4CC4)C3)CC2=O)cn1` (configuration not stated), the cytotoxicity at 10 µM was -9.82%.

`Cc1ncsc1CN1CCN(C2CCOCC2)CC(C(N)=O)C1` (configuration not stated): the cytotoxicity at 10 µM worked out at 14.4%.

Take `COCCN1C2(CCN(C(=O)c3cccs3)C2)c2ccccc2S1(=O)=O` (configuration not stated): the cytotoxicity at 10 µM is -131%.

As to `Cc1noc(C)c1C(=O)NCC(c1cccc(F)c1)N(C)C` (configuration not stated), the cytotoxicity at 10 µM was -13.1%.

In the case of `CC(C)c1ccc(-n2ncc(C(=O)NCC3COC(C)(C)O3)c2N)cc1` (configuration not stated), the cytotoxicity at 10 µM is -0.726%.

Take `COc1ccc(Nc2nc3c(C)nn(C)c3c(=O)n2C)c(C)c1`: the cytotoxicity at 10 µM was -6.06%.

Consider `CCOC(C)c1nc(Cn2cccn2)cs1` (configuration not stated), for which the cytotoxicity at 10 µM was 1.04%.

For the compound `CCC(=O)N(CC(N)=O)Cc1cccc(Oc2ccccc2)c1`, the cytotoxicity at 10 µM is 9.66%.

As to `COc1ccc(Cl)cc1NCC(=O)NCCNc1ncccn1`, the cytotoxicity at 10 µM was -9.24%.

As to `CN1CCCC(c2cccc(CCC(=O)NCc3ccccn3)n2)C1` (configuration not stated), the cytotoxicity at 10 µM was -14%.

Take `Cn1cc(C[C@H]2[C@H](O)CCN2C(=O)C2CCCC2)cn1`: the cytotoxicity at 10 µM is -3.49%.

Consider `Cc1nn(C)c(Oc2cccnc2)c1NC(=O)C1CCCO1` (configuration not stated), for which the cytotoxicity at 10 µM was -8.78%.

Turning to `CNS(=O)(=O)c1cccc(CNC(=O)c2cnn(C)c2C)c1`, the cytotoxicity at 10 µM turned out to be 0.857%.

Regarding `CC(C)CN1CCC2(CC1)C(=O)Nc1ccc(C(=O)N(C)C)cc12`, the cytotoxicity at 10 µM was -1.18%.

`O=C(CCCNCc1ccc(Cl)c2cccnc12)NC1CC1`: the cytotoxicity at 10 µM was -4.76%.

For the compound `CC(=O)N(C)CCCc1cc(-c2ccccc2)no1`, the cytotoxicity at 10 µM is -7.16%.

As for `CCN(CCOC)C(=O)CCc1scnc1C`, the cytotoxicity at 10 µM was -15.8%.

Regarding `O=C(c1ccc(Cl)cc1)N1CCC2(C1)C(=O)Nc1ccccc12` (configuration not stated), the cytotoxicity at 10 µM amounted to 1.91%.

In the case of `O=C(O)CCc1nc2nccc(-c3ccc(F)cc3)n2n1`, the cytotoxicity at 10 µM is -9.24%.

For the compound `CCCc1cnc(C)nc1NCCc1nc(C)cc(=O)[nH]1`, the cytotoxicity at 10 µM is -5.1%.

Turning to `O=C1CO[C@@H]2CN(Cc3cccnc3)C[C@H]2N1Cc1ccncc1`, the cytotoxicity at 10 µM is -77.6%.

For the compound `c1cncc(-c2noc(CN3CCc4cncnc4C3)n2)c1`, the cytotoxicity at 10 µM was -3.39%.

With `Cc1noc(C)c1CN1CCn2cc(CN3CCCC3)nc2C1`, the cytotoxicity at 10 µM amounted to 5.37%.

For `CN1CCn2c(-c3ccccc3)cnc2C12CCN(CC1CC1)CC2`, the cytotoxicity at 10 µM is 5.35%.

On to `Cc1cc(C(=O)CN2C(=O)c3ccccc3CS2(=O)=O)c(C)[nH]1`, for which the cytotoxicity at 10 µM worked out at 13.5%.

In the case of `CCn1nc2c(cc1=O)CN(CC1CCCCO1)CC2` (configuration not stated), the cytotoxicity at 10 µM is -2.94%.

Take `O=c1cc(CSc2nnc[nH]2)nc2sc3c(n12)CCCC3`: the cytotoxicity at 10 µM was -6.04%.

In the case of `Cc1ccc(F)cc1NS(=O)(=O)c1cc2c(c(C(=O)O)c1)OCCO2`, the cytotoxicity at 10 µM is -3.88%.

For `Cn1cc(CNC(=O)C2COCC(=O)N2Cc2ccccc2)cn1` (configuration not stated), the cytotoxicity at 10 µM is -4.88%.

For the compound `CC(C)SCC(=O)N1CCc2c(nc(N(C)C)nc2N(C)C)C1`, the cytotoxicity at 10 µM worked out at 21.1%.

On to `O=C(Nc1cnc(N2CCOCC2)nc1)c1ccc(C(F)(F)F)cc1`, for which the cytotoxicity at 10 µM turned out to be 9.94%.

As for `CC(C)N1CCCn2nc(C(=O)NCCc3ccccn3)cc2C1`, the cytotoxicity at 10 µM is -1.95%.

On to `CC(C)NC(=O)[C@H]1C[C@H]2CN(C(=O)NC(C)C)C[C@@H]1O2`, for which the cytotoxicity at 10 µM is -105%.

For the compound `CC1CCCN(C(=O)Nc2cccc(CN3CCOC3=O)c2)C1` (configuration not stated), the cytotoxicity at 10 µM was 18.3%.

Take `N#Cc1ccc(CC(=O)N2CCCC(n3cccn3)C2)cc1` (configuration not stated): the cytotoxicity at 10 µM was -1.95%.

With `O=C(CSc1nnc(N2CCOCC2)s1)NCc1cccs1`, the cytotoxicity at 10 µM is 1.66%.

Take `CC(C)N1CCCN(c2nc(-c3cccnc3)nc3c2cnn3C)CC1`: the cytotoxicity at 10 µM is 28.2%.

With `Cn1ncc2c(=O)[nH]c(CN3CCC(Cc4ccccc4)CC3)nc21`, the cytotoxicity at 10 µM is -2.28%.

As for `CN(C)CCn1c2c(ccc1=O)CC(NCc1cccnc1)CC2` (configuration not stated), the cytotoxicity at 10 µM amounted to 14.4%.

In the case of `COc1c(F)ccc(C(=O)N2CC[C@H](CO)[C@@H](O)C2)c1F`, the cytotoxicity at 10 µM is -3.85%.

On to `O=C(O)CCCC(=O)NCC1(O)CCN(c2ccnc3cccnc23)C1` (configuration not stated), for which the cytotoxicity at 10 µM is 5.09%.

Consider `CNC(=O)CCS(=O)(=O)Cc1cc(Cl)c2c(c1)OCCO2`, for which the cytotoxicity at 10 µM was -4.89%.

On to `COC(=O)c1cccc(NC(=O)CCn2nc(-c3cccs3)oc2=O)c1`, for which the cytotoxicity at 10 µM was -8.13%.

For the compound `COc1cc2c(nn1)CCN(CC(O)COc1ccc(C#N)cc1)C2` (configuration not stated), the cytotoxicity at 10 µM was -2.19%.

On to `COc1ccc(-c2noc(CNC(C)Cn3cccn3)n2)c(OC)c1` (configuration not stated), for which the cytotoxicity at 10 µM was -0.144%.

As for `O=C(NCC1(COc2cnccn2)C[C@@H](O)[C@@H](O)C1)C1CCOCC1` (some centres not stated), the cytotoxicity at 10 µM is -2.48%.

For the compound `Cn1cc(CN2CCC3(CC2)CCN(Cc2ccccn2)CC3)cn1`, the cytotoxicity at 10 µM was found to be 9.84%.

Regarding `CC1(c2ncc(CN3CCSCC3)cn2)CCCCO1` (configuration not stated), the cytotoxicity at 10 µM stood at 2.12%.

`CC(C)C(C)NC(=O)c1cccn1Cc1cccnc1` (configuration not stated): the cytotoxicity at 10 µM is -44%.

As for `CCn1ccnc1CN1CCC(Oc2cccc(F)c2)(C(=O)O)CC1`, the cytotoxicity at 10 µM is 3.67%.

In the case of `CCN(C(=O)CS(=O)(=O)c1cc(OC)c(OC)cc1C)C1CC1`, the cytotoxicity at 10 µM was -3.91%.
